# Test results: ChEMBL document CHEMBL1131499, “Molecular features associated with polyamine modulation of NMDA receptors” (J Med Chem, 1998)
# Key:
# [1] = Partition coefficient (logP)
# [2] = Dissociation constant (pK2)
# [3] = Dissociation constant (pK1)
# [4] = target: Glutamate NMDA receptor (Rattus norvegicus) (UniProt P35439+Q00959+Q00960+Q00961+Q62645+Q8VHN2+Q9R1M7); test: Enhanced binding of [3H]MK-801 to N-methyl-D-aspartate glutamate receptor in presence of spermine; format: protein-complex assay
# How it was run: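 Forebrain membranes (minus cerebellum and brainstem) from adult male Sprague–Dawley rats, prepared by buffy-coat centrifugation in 5 mM HEPES/4.5 mM Tris pH 7.6 with EDTA washes, then stored frozen. About 50 μg protein incubated with [³H]MK-801 (final 4–4.5 nM) plus spermine, without added glutamate or glycine, for 2 h at room temperature. Filtered on polyethylenimine-soaked glass fiber filters. Nonspecific binding defined with 100 μM PCP; counted by scintillation.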
SMILES,ΔpK [1],pKa [2],pKa [3],Sp Max [4]
CN(C)CC(C)(C)CN,3.15,7.13,10.3,
CN1CC2CC1C[C@H](N)C2 (stereo not given in full),,,,13%
CN(C)C1CCNCC1,2.95,7.71,10.7,44%
CC1(C)CC(NCCO)CC(C)(C)N1,3.1,7.42,10.5,
CNCC(C)CNC,2.26,8.29,10.6,11%
CN1CC2CC1C[C@@H](N)C2 (stereo not given in full),,,,8%
CN(C)C1CC(C)(C)NC(C)(C)C1,2.89,7.67,10.6,
NCC(=O)CN,1.43,6.89,8.32,72%
NCCCN,1.86,8.69,10.6,22%
"C1CCN(C2CCNCC2)CC1 [[1,4']Bipiperidinyl]",2.76,7.97,10.7,
C=CCN(CC=C)CCCN(CC=C)CC=C,1.84,6.96,8.8,
CN(C)CCCN(C)C,,7.77,9.81,22%
NCCCNCCO,2.09,8.19,10.3,16%
CNC1CCN(C)CC1,2.75,7.34,10.1,2%
CNCCCN,2.01,8.66,10.7,15%
C1CCN(CCCN2CCCCC2)CC1,2.06,8.33,10.4,
CC1(C)CC(N)CC(C)(C)N1,2.73,7.9,10.6,
NC1CCN(Cc2ccccc2)CC1,2.74,7.05,9.79,
NC1CCNCC1,2.53,8.1,10.6,12%
CNCCCNC,2.02,8.68,10.7,16%
NCC(O)CN,1.54,8.14,,35%
OCCNC1CCN(Cc2ccccc2)CC1,2.57,6.67,9.24,
CC(C)(CN)CN,2.37,7.81,10.2,5%
